A short description of data set [1]: Diuretic activity was determined expressed as Na+(sodium) excreted in milli equivalents was reported for a duration of 5 hours after administration of a dose of 25 mg/Kg. It counts as ADME, Urine. The following applies: in vivo. In outline: (§1)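 Male SH rats (Okamoto strain), 16 weeks old, dosed orally by gavage with compound dispersed in 3% starch in normal saline at 2 mL/kg. Oral normal saline load, then individual metabolism cages; 0-5 h urine collected, Na+ and K+ measured by flame photometry. Rats redosed at 24 h without the saline load. MABP and HR taken by femoral arterial puncture under local anesthetic 4 h after the second dose.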

The test system of data set [2] is Rattus norvegicus. Kind of data set: Diuretic activity was determined in SH rats expressed as K(+) (potassium) excreted in milli equivalents was reported for a duration of 5 hours after administration of a dose of 25 mg/Kg. The data set is classed as ADME, organism-based, Urine. The following applies: in vivo. In outline:
as §1

Data set [3] has as its system Rattus norvegicus. Nature of the data set: Antihypertensive activity in SH rats, and mean arterial blood pressure was reported at a dose of 25 mg/Kg. The data set is classed as functional, Artery. In outline:
as §1

In data set [4] the test system is Rattus norvegicus. Nature of the data set: Antihypertensive activity determined as heart rate in SH rats, was reported at a dose of 25 mg/Kg. The data set is classed as functional. In a few lines:
as §1

Data set [5] in a line: Diuretic activity was determined expressed as volume of urine excreted in mL was reported at a dose of 25 mg/Kg. The following applies: in vivo. The data set is classed as ADME. In outline:
as §1

Data set [6] is described as follows: Diuretic activity was determined expressed as Na+(sodium) excreted in milli equivalents was reported for a duration of 5 hours after administration of a dose of 100 mg/Kg. The data set is classed as ADME, Urine. As to conditions: in vivo. In a few lines: as §1
The nature of data set [7]: (§2) Diuretic activity was determined expressed as volume of urine excreted in mL was reported at a dose of 100 mg/Kg. The data set is classed as ADME. As to conditions: in vivo. In outline: as §1
Data set [8] deals with Rattus norvegicus. Nature of the data set: Antihypertensive activity determined as heart rate in SH rats, was reported at a dose of 100 mg/Kg. It counts as functional. In outline:
as §1

In data set [9] the test system is Rattus norvegicus. Kind of data set: Antihypertensive activity in SH rats, and mean arterial blood pressure was reported at a dose of 100 mg/Kg. The data set is classed as functional, Artery. In a few lines: as §1
Data set [10] deals with Rattus norvegicus. Kind of data set: Diuretic activity was determined in SH rats expressed as K(+) (potassium) excreted in milli equivalents was reported for a duration of 5 hours after administration of a dose of 100 mg/Kg. It counts as ADME, organism-based, Urine. As to conditions: in vivo. In outline:
as §1

The test system of data set [11] is Rattus norvegicus. The data set is described as §2. The following applies: in vivo. It counts as ADME, organism-based. In outline: as §1
Data set [12] relates to Rattus norvegicus. Kind of data set: Diuretic activity was determined in SH rats expressed as K(+) (potassium) excreted in milli equivalents was reported for a duration of 5 hours after administration of a dose of 100 mg/Kg. It counts as ADME, organism-based, Urine. The following applies: in vivo. In outline:
as §1

Data set [13] concerns Rattus norvegicus. Nature of the data set: Diuretic activity was determined in SH rats expressed as K(+) (potassium) excreted in milli euivalents was reported for a duration of 5 hours after administration of a dose of 100 mg/Kg. The following applies: in vivo.

Regarding `CCN(CC)c1ccc(CNc2cc(Cl)c(/N=C/N(C)C)c(Cl)c2)cc1`, the Diuretic activity in [1] stood at 2.02 m equiv; with Rattus norvegicus [2] it was 0.71 m equiv; in data set [5], 21.3 mL. Besides, the MABP in the data set with Rattus norvegicus [3] is given as 153 mmHg. For the same compound, in the data set with Rattus norvegicus [4], the HR stood at 400 beats min-1.

For `COc1ccc(CNc2cc(Cl)c(/N=C/N(C)C)c(Cl)c2)cc1OC`, the figures for the Diuretic activity (in data set [6]; in [7]; in the data set on Rattus norvegicus [10]) were 0.47 m equiv, 8.3 mL and 0.37 m equiv, respectively. Also, the HR in the data set with Rattus norvegicus [8] was found to be 410 beats min-1. This compound also had an MABP in the data set on Rattus norvegicus [9] of 133 mmHg.

In the case of `CC(=O)Nc1ccc(CNc2cc(Cl)c(/N=C/N(C)C)c(Cl)c2)cc1`, the Diuretic activity in [6] worked out at 0.66 m equiv; with Rattus norvegicus [11] it was 9.5 mL; with Rattus norvegicus [12], 0.62 m equiv. The compound also had an HR with Rattus norvegicus [8] of 340 beats min-1. The compound further displayed an MABP in the data set on Rattus norvegicus [9] of 150 mmHg.

As for `CN(C)/C=N/c1c(Cl)cc(NCc2cccc(F)c2)cc1Cl`, the values for the Diuretic activity (in data set [6]; in data set [7]; in the data set with Rattus norvegicus [12]) were 1.93 m equiv, 25 mL and 0.59 m equiv, respectively. In the data set on Rattus norvegicus [8], this compound had an HR of 290 beats min-1. In the data set with Rattus norvegicus [9], the MABP was determined as 120 mmHg.

For the compound `COc1cc(CNc2cc(Cl)c(/N=C/N(C)C)c(Cl)c2)cc(OC)c1OC`, the Diuretic activity in data set [6] amounted to 1.4 m equiv; in data set [7] it was 17.5 mL; in the data set with Rattus norvegicus [10] it was 0.57 m equiv. In the data set on Rattus norvegicus [8], the HR is recorded as 360 beats min-1. The MABP with Rattus norvegicus [9] amounted to 138 mmHg.

As for `NS(=O)(=O)c1cc2c(cc1Cl)NCNS2(=O)=O` [HYDROCHLOROTHIAZIDE], the results for the Diuretic activity (in data set [6]; in data set [7]; with Rattus norvegicus [12]) were 1.63 m equiv, 13.2 mL and 0.65 m equiv, respectively. Also, the HR with Rattus norvegicus [8] is 436 beats min-1. Also, the MABP in the data set with Rattus norvegicus [9] was 153 mmHg.

With `CN(C)/C=N/c1c(Cl)cc(NCc2ccc(N(C)C)c(Br)c2)cc1Cl`, the Diuretic activity was 1.18 m equiv in data set [1], 0.77 m equiv in the data set on Rattus norvegicus [2] and 14 mL in data set [5]. In addition, the MABP in the data set with Rattus norvegicus [3] came out at 173 mmHg. This compound showed an HR in the data set with Rattus norvegicus [4] of 420 beats min-1.

As for `Clc1cccc(Cl)c1NC1=NCCN1` [CLONIDINE], the values for the Diuretic activity (in data set [7]; in the data set on Rattus norvegicus [13]) were 16.4 mL and 0.16 m equiv, respectively. Moreover, the HR in the data set with Rattus norvegicus [8] was 180 beats min-1; in the data set with Rattus norvegicus [4], 220 beats min-1. Moreover, the MABP is 113 mmHg in the data set on Rattus norvegicus [3] and 102 mmHg with Rattus norvegicus [9].

Consider `CN(C)/C=N/c1c(Cl)cc(NCc2cccc(C(F)(F)F)c2)cc1Cl`, for which the Diuretic activity in data set [6] is 2.04 m equiv; in data set [7], 21.3 mL; with Rattus norvegicus [12], 0.5 m equiv. For the same compound, in the data set with Rattus norvegicus [8], the HR is reported as 420 beats min-1. The MABP in the data set on Rattus norvegicus [9] is 165 mmHg.

Take `CN(C)/C=N/c1c(Cl)cc(NCc2cccc(Br)c2)cc1Cl`: the figures for the Diuretic activity (in data set [6]; in [7]; in the data set on Rattus norvegicus [13]) were 1.9 m equiv, 19.3 mL and 0.48 m equiv, respectively. Moreover, the HR with Rattus norvegicus [8] is recorded as 350 beats min-1. The same compound showed an MABP in the data set with Rattus norvegicus [9] of 120 mmHg.

As to `CN(C)/C=N/c1c(Cl)cc(NCc2cc(Cl)cc(Cl)c2)cc1Cl`, the Diuretic activity in data set [1] is 1.34 m equiv; with Rattus norvegicus [2], 0.42 m equiv; in [5], 13.8 mL. In addition, in the data set with Rattus norvegicus [3], the MABP turned out to be 139 mmHg. The compound further displayed an HR in the data set on Rattus norvegicus [4] of 290 beats min-1.

As to `COc1ccc(CNc2cc(Cl)c(/N=C/N(C)C)c(Cl)c2)cc1F`, the Diuretic activity in [6] is 1.15 m equiv; in data set [7], 16.8 mL; with Rattus norvegicus [10], 0.43 m equiv. Besides, in the data set with Rattus norvegicus [8], the HR was found to be 320 beats min-1. In the data set on Rattus norvegicus [9], this compound yielded an MABP of 113 mmHg.

Turning to `CN(C)/C=N/c1c(Cl)cc(NCc2ccc(N(C)C)cc2)cc1Cl`, the figures for the Diuretic activity (in [1]; in the data set on Rattus norvegicus [2]; in data set [5]) were 0.55 m equiv, 0.39 m equiv and 5.5 mL, respectively. Besides, the MABP in the data set on Rattus norvegicus [3] is given as 171 mmHg. For the same compound, the HR with Rattus norvegicus [4] is listed as 450 beats min-1.

As to `CN(C)/C=N/c1c(Cl)cc(NCc2ccccc2O)cc1Cl`, the Diuretic activity in [6] is 0.72 m equiv; in data set [7], 12.3 mL; in the data set on Rattus norvegicus [12], 0.68 m equiv. This compound also yielded an HR with Rattus norvegicus [8] of 340 beats min-1. Moreover, in the data set with Rattus norvegicus [9], the MABP is 150 mmHg.

`CN(C)/C=N/c1c(Cl)cc(NCc2ccc(N(C)C)cc2Br)cc1Cl`: the figures for the Diuretic activity (in [1]; with Rattus norvegicus [2]; in data set [5]) were 1.86 m equiv, 0.45 m equiv and 19.3 mL, respectively. The same compound came in with an MABP with Rattus norvegicus [3] of 115 mmHg. The HR with Rattus norvegicus [4] was found to be 280 beats min-1.

Consider `CN(C)/C=N/c1c(Cl)cc(NCc2ccc(N(C)C)cc2F)cc1Cl`, for which the results for the Diuretic activity (in data set [1]; in the data set on Rattus norvegicus [2]; in data set [5]) were 2.26 m equiv, 0.71 m equiv and 23.5 mL, respectively. Also, in the data set with Rattus norvegicus [3], the MABP is recorded as 155 mmHg. The HR in the data set on Rattus norvegicus [4] was determined as 400 beats min-1.

As to `CN(C)/C=N/c1c(Cl)cc(NCc2ccc(-c3ccccc3)cc2)cc1Cl`, the Diuretic activity in [6] is 0.46 m equiv; in data set [7] it was 7.3 mL; in the data set on Rattus norvegicus [12], 0.5 m equiv. In addition, the HR in the data set with Rattus norvegicus [8] is listed as 400 beats min-1. Besides, in the data set on Rattus norvegicus [9], the MABP came to 143 mmHg.

The values above are taken from ChEMBL document CHEMBL1122545, “N2-(4-Substituted-2,6-dichlorophenyl)-N1,N1-dimethylformamidines as antihypertensive and diuretic agents” (J Med Chem, 1984).
